Data published in ChEMBL document CHEMBL1122290, “N-(substituted-phenyl)-D-glycopyranosylamines and their O-acetyl derivatives as potential modifiers of the formation of glycosaminoglycans” (1983).

The molecules below were run on B16 (assay: In vitro compound's ability to inhibit the replication of cultured B16 melanoma cells). Settings: Mus musculus, read-out: ID50 (the source's name).
Assay type: functional
Outline: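 B16/F10 melanoma cells, kept as monolayers at 37 °C in Eagle's MEM with Hanks' salts plus 10% fetal calf serum, were seeded from exponential growth at 1.5 to 3 × 10⁵ cells per 25-cm² flask. Compound (0.1 μM–0.1 mM) was added at seeding. After 72 h, cells were trypsinized and counted electronically. ID50 was read graphically from at least two replicate experiments.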

SMILES | IC50
O=C(O)c1ccc(N[C@@H]2O[C@H](CO)[C@@H](O)[C@H](O)[C@H]2O)cc1 | 100 µM
O=C(O)c1ccc(N[C@@H]2OC[C@@H](O)C(O)[C@@H]2O)cc1 (stereo partly drawn) | 38 µM
O=C(O)c1ccc(N[C@@H]2OC[C@@H](O)C(O)[C@H]2O)cc1 (stereo partly drawn) | 100 µM
CC(=O)OCC1O[C@@H](Nc2ccc(C(=O)O)cc2)[C@@H](OC(C)=O)C(OC(C)=O)[C@H]1OC(C)=O (stereo partly drawn) | 49 µM
O=C(O)c1ccc(N[C@@H]2O[C@H](CO)[C@@H](O)[C@H](O)[C@@H]2O)cc1 | 39 µM
O=C(O)c1ccc(N[C@@H]2OC(CO)[C@@H](O)C(O)[C@@H]2O)cc1 (stereo partly drawn) | 100 µM

Second part, the molecule after the results:

IC50 | SMILES
37 µM | CC1O[C@@H](Nc2ccc(C(=O)O)cc2)[C@@H](O)C(O)[C@H]1O (stereo partly drawn)
25 µM | CC(=O)OCC1O[C@@H](Nc2ccc(C(=O)OC(C)=O)cc2)[C@H](OC(C)=O)C(OC(C)=O)[C@@H]1OC(C)=O (stereo partly drawn)
18 µM | CC(=O)OCC1O[C@@H](Nc2ccc(C(=O)O)cc2)[C@@H](OC(C)=O)C(OC(C)=O)[C@@H]1OC(C)=O (stereo partly drawn)
25 µM | CC(=O)OC(=O)c1ccc(N[C@@H]2OC[C@@H](OC(C)=O)C(OC(C)=O)[C@@H]2OC(C)=O)cc1 (stereo partly drawn)
4 µM | CC(=O)OC1[C@@H](OC(C)=O)CO[C@@H](Nc2ccc(C(=O)O)cc2)[C@@H]1OC(C)=O (stereo partly drawn)
30 µM | O=C(O)c1ccc(N[C@@H]2O[C@H](CO)[C@H](O)[C@H](O)[C@H]2O)cc1
20 µM | CC(=O)OC1[C@@H](OC(C)=O)C(C)O[C@@H](Nc2ccc(C(=O)O)cc2)[C@H]1OC(C)=O (stereo partly drawn)
